High-throughput results (PubChem)
Most compounds without a hit are left out; they make up all but 1.7% or so of the library.
APOBEC3G inh = blocks human APOBEC3G single-stranded DNA deamination. Q9HC16. recombinant A3G, ssDNA deamination FAM/TAMRA fluorescence. 0.28% of 330,000 active. AID 493012. inhibition, % at 20 µM;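 active = inhibition of at least 40% at 20 µM, with no more than 30% in the related APOBEC3A deaminase screen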;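 also: plate controls were DMSO wells with A3G for no effect and wells lacking A3G enzyme for full effect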
Target sequence (Q9HC16 whole entry, looked up): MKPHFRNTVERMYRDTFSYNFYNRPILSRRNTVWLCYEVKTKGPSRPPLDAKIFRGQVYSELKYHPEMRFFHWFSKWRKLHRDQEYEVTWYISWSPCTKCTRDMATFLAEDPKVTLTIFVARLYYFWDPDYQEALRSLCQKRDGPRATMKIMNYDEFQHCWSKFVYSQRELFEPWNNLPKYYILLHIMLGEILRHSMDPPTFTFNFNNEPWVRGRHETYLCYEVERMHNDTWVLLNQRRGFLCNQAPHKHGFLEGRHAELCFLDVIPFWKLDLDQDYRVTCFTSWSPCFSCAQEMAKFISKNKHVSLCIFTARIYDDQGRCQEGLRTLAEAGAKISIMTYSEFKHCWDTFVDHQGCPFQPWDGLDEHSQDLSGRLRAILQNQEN
Keap1 Nrf2 FP = Keap1-Nrf2 (human) interaction inhibition | AID 504523 | inhibition, % at 9.4 µM | Keap1 Kelch-Nrf2 peptide fluorescence polarization, 1536-well | Q14145 | 0.15% of 340,000 active; in the data active = inhibition above about 12%;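 also: human Keap1 Kelch domain with fluorescein labeled Nrf2 9mer peptide probe; 0% = neutral control wells and 100% = peptide positive control; higher means more block of Keap1 binding to Nrf2 peptide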
CAL PDZ FP-1 = inhibitors of human CAL PDZ peptide binding; purified CAL PDZ, TMR-peptide fluorescence polarization, 1 h; inhibition, % at 20 µM; Q9HD26; 0.02% of 330,000 active;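 active = highest replicate inhibition of at least 40%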;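 also: plate controls were DMSO neutral control wells for no effect and unlabeled competitor peptide control wells for full effect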
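material = purified tagged CAL PDZ domain construct (CerCALP) | compound dosing = 20 µM, one dose | times = 1 h at RT | measured by = fluorescence polarization from S- and P-plane intensities, G-factor corrected | read-out = inhibition from polarization loss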
APOBEC3A inh = blocks human APOBEC3A ssDNA deamination | recombinant A3A, FAM/TAMRA ssDNA deamination fluorescence | P31941 | 0.41% of 330,000 active | AID 493011 | inhibition, % at 20 µM;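 active = at least 40% inhibition at 20 µM here, with at most 30% in a related deaminase screen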;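 also: plate controls were A3A with DMSO for no effect and wells lacking A3A enzyme for full effect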
Target sequence (P31941 whole entry, looked up): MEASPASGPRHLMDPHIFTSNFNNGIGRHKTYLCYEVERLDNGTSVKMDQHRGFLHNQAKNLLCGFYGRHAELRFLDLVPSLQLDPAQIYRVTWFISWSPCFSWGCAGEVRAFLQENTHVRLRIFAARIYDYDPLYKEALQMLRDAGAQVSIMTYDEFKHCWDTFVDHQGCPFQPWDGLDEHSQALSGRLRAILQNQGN
CAL PDZ FP-2 = blocks peptide binding to the human CAL PDZ domain. 0.92% of 300,000 active. inhibition, % at 24.9 µM. purified CAL PDZ, TMR-peptide fluorescence polarization, 1 h. AID 602252;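 active = mean inhibition of at least 30% with at least half of replicates also reaching 30%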;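 also: 0% = DMSO neutral control and 100% = excess unlabeled competitor peptide PRC23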
C-LANA FP = blocks KSHV LANA C-terminal domain binding to DNA; 0.078% of 340,000 active; inhibition, % at 9 µM; MBP-C-LANA/FAM-LBS DNA binding, fluorescence polarization; AID 504423;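 active = highest replicate inhibition at or above 60% at 9 µM, even if other replicates fall short; inactive = all replicates below 60% inhibition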;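 also: 0% = neutral control wells and 100% = 4 µM acridine orange control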
The depositor's hits bear a star; . = no result shown; + = active, no number.

SMILES	APOBEC3G inh	Keap1 Nrf2 FP	CAL PDZ FP-1	APOBEC3A inh	CAL PDZ FP-2	C-LANA FP
CCOC(=O)C1CCCN(CCC(=O)Nc2cc(C)cc(C)c2)C1 (centres undefined)	-7	-1	-7	-2	-4	0
COc1ccc(OC)c(NC(=O)CN2C(=O)NC3(CCOc4ccccc43)C2=O)c1 (centres undefined)	-5	3	.	-3	38*	0
CCSc1nnc2n1C(C)(C)Cc1ccccc1-2	-1	-1	-2	-3	-1	1
COc1cccc(C(=O)COC(=O)COc2c(C)cc(C)cc2C)c1	-8	3	0	-2	.	0
CCCNC(=O)COC(=O)c1ccc(OCC(=O)Nc2ccccc2OC)c(OC)c1	-2	5	1	1	9	0
Cc1cc(NC2CCCC2)n2nc(C)c(-c3ccccc3)c2n1	-7	3	-1	-4	32*	1
COc1ccc(NC(=O)COC(=O)C2CC(=O)N(Cc3ccc(C)cc3)C2)cc1 (centres undefined)	-9	2	-3	-4	1	0
COc1cc(OC)nc(Oc2ccc(N)c(C)c2)n1	-7	1	-2	-3	-7	-1
C1CCCC(NC2=NCCO2)CCC1	10	3	-1	-4	59*	2
CN(Cc1cnccn1)Cc1nc(Cc2ccccc2F)no1	-9	-2	0	1	56*	-1
CCOC(=O)c1cc2c(=O)n3cccc(C)c3nc2n(CCOC)c1=NC(C)=O	-2	4	-2	1	0	-1
CCC(CO)NCc1ccc(OC2CCCC2)cc1 (centres undefined)	-3	-8	0	-2	47*	-1
Cc1ccc(C(=O)N/C(=C\c2ccc(-c3ccccc3[N+](=O)[O-])o2)C(=O)NCCN(C)C)cc1	-4	5	2	-7	.	10
COc1ccc(NS(=O)(=O)c2cc(C(=O)NNC(=O)c3ccncc3)ccc2OC)c(OC)c1	-2	.	.	-2	.	.
O=C(CSc1nnc(C2CC2)n1Cc1ccccc1)N1CCN(S(=O)(=O)c2ccccc2)CC1	-4	6	1	-1	42*	0
N#CC1(NC(=O)COC(=O)c2cc(=O)[nH]c3ccccc23)CCCCC1	-7	-1	-2	-2	32*	0
O=C(CCN1C(=O)/C(=C/c2ccco2)SC1=S)Nc1ccc(C(=O)O)c(O)c1	39	-3	0	66	-4	88*
COc1cc(C(=O)NCc2nnc(SCC(=O)Nc3c(C)cc(C)cc3C)o2)cc(OC)c1OC	-8	3	-1	-7	60*	0
Cc1ccccc1NC(=S)N(Cc1ccco1)C(C)c1cccs1 (centres undefined)	-2	3	19	4	47*	1
O=[N+]([O-])c1cccc(S(=O)(=O)Nc2ccc3cn[nH]c3c2)c1	-7	2	0	-1	+	1
CC1CCCN(CCCNC(=O)c2cn(C)c3ccc(S(=O)(=O)N(C)C4CCCCC4)cc3c2=O)C1 (centres undefined)	-5	-4	-1	-3	.	0
O=C(Nc1cccnc1)c1cc(-c2ccc(Br)cc2)nc2ccccc12	-7	-1	0	-2	68*	-2
N#C/C(=C\c1cccs1)c1nc2ccccc2[nH]1	.	1	-1	.	18	1
COCCNC(=O)c1cn(CCOC)c(=O)c2c1c1ccccc1n2C	-6	1	-2	0	49*	-4
Cc1ccc(NC(=O)C(NC2CCCC2)c2ccccc2)cc1Cl (centres undefined)	-19	2	-1	-5	58*	-1
SMILES	APOBEC3G inh	Keap1 Nrf2 FP	CAL PDZ FP-1	APOBEC3A inh	CAL PDZ FP-2	C-LANA FP
CCCCN1CCc2c([nH]c3c(C)cccc23)C1=O	-2	-2	-1	-3	72*	0
O=C(CC(c1ccccc1)C1CCCCC1=O)c1ccccc1 (centres undefined)	.	-1	0	.	32*	0
Cc1cc(Cl)cc(C)c1OCC(=O)NC1CCCCCC1	-7	6	0	0	48*	-1
c1ccc(CCc2nn3c(-c4ccncc4)nnc3s2)cc1	17	-2	-4	7	-1	0
N/C(=N\O)c1ccc(NC(=O)c2ccc(Br)o2)cc1	-5	-1	0	-5	67*	-4
COc1ccc(CCC(=O)N2CCN(c3ccc([N+](=O)[O-])cc3)CC2)cc1OC	-10	-2	0	-2	.	1
Cc1nc2nc(SCc3ccccc3)[nH]n2c(=O)c1CCC(C)C	-2	2	-1	-4	-3	1
COc1nc(N)nc(N)c1NS(=O)(=O)c1ccc(C)cc1	-2	4	-2	-4	-1	2
Cc1ccc(-n2c(=O)c3c4c(sc3n3c(=S)[nH]nc23)CCC4)cc1	35	-5	0	-8	.	0
CC(=O)c1c[nH]c(C(=O)NCc2cccc(C(F)(F)F)c2)c1	5	0	-1	4	1	-1
COc1ccccc1NS(=O)(=O)c1cc(NC(=O)C(C)C)ccc1N1CCCCC1	21	-2	-1	2	-1	-1
O=C(O)CC/C(=N/NC(=O)CNC(=O)c1ccc2c(c1)OCCO2)c1ccccc1	-13	1	-3	-4	2	-5
Cc1cccc(NC(=O)Cn2cnc3c(oc4ccccc43)c2=O)c1C	-5	1	62*	-2	-6	0
CCc1ccc(NC(=O)Cn2cnc3c(=O)n(C)c(=O)n(C)c32)cc1	34	0	-5	69	0	-6
COc1ccc2c(CC(=O)OCC(=O)Nc3cccc(S(N)(=O)=O)c3)coc2c1	7	-5	-1	4	50*	-2
C=CCCCCCCCCC(=O)NNC1CC(=O)N(c2ccccc2)C1=O (centres undefined)	-1	-2	0	-3	49*	2
COc1cccc(CNC(=O)C(C)n2ccc3cc(S(=O)(=O)N4CCCCCC4)ccc32)c1 (centres undefined)	-1	-3	-1	-2	-7	-1
CCn1cc(C(=O)NC2CCCCCC2)c2cc(OC)c(OC)cc2c1=O	3	2	-1	7	48*	0
CCCCN(C(=O)COC(=O)CSc1ccc([N+](=O)[O-])cc1)c1c(N)n(CCC)c(=O)[nH]c1=O	-11	-3	-2	-2	-2	0
CCOC(=O)N1CCN(C(=O)CNCc2cccs2)CC1	-7	2	-2	-4	47*	0
O=C(CSc1ccc(-c2ccncc2)nn1)N1CCCC1	-1	-4	0	2	1	0
